TDP2 absorb: blocks human TDP2 phosphodiesterase activity; recombinant TDP2, T5PNP hydrolysis, p-nitrophenol absorbance 415 nm; hit rate 0.34% among 370,000; O95551; AID 720702; inhibition, % at 12.8 µM;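 active = inhibition above the mean of all tested compounds plus 3 SD, set per campaign, cut at about 25% in these data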;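 also: 0% = DMSO with enzyme and 100% = buffer with substrate but no TDP2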
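test system = human TDP2 enzyme | input = TDP2 enzyme at 120 nM final | medium = 50 mM Tris-HCl pH 7.5 with Mg2+, KCl, DTT, BSA | also added = T5PNP substrate, 5 mM | times = 2 h at 37 °C | technique = epi absorbance | benchmarks = high control without enzyme, low control DMSO plus TDP2 | replication = each compound tested once, singlicate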
GSTO1 counter: blocks human GSTO1 in RBBP9 counter-screen; inhibition, % at 5.96 µM; recombinant GSTO1, activity-based probe fluorescence polarization; P78417; hit rate 1.1% among 300,000;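 active = inhibition above the campaign mean inhibition plus 3 SD, cut at about 35% in these data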;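 also: 0% = GSTO1-1 with DMSO and 100% = wells lacking GSTO1-1 enzyme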
Target sequence (P78417 whole entry, looked up): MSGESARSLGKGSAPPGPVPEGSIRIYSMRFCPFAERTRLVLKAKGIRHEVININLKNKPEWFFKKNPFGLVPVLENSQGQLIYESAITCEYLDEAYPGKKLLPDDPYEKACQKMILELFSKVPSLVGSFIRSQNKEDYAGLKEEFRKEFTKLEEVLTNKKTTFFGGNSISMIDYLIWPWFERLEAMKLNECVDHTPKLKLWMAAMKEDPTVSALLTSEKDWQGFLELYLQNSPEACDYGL
PAD4 inh: blocks human protein arginine deiminase 4. Q9UM07. recombinant PAD4, RCA probe fluorescence polarization. inhibition, % at 6.36 µM. hit rate 0.41% among 330,000. AID 485272;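 active = percent inhibition above a cutoff equal to the mean of all tested compounds plus 3 SD, cut at about 15% in these data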;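 also: 0% = PAD4 with RCA probe and DMSO and 100% = probe without PAD4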
Fh CTSL1 inh: cathepsin L1 inhibition, PFM18AAP counter-screen; recombinant F. hepatica cathepsin L1, Z-Leu-Arg-MCA fluorescence; inhibition, % at 5.96 µM; hit rate 0.49% among 300,000; AID 1906;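 active = inhibition above the mean of all tested compounds plus 3 SD, set per screening campaign, cut at about 17% in these data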;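 also: 0% = plate median of test compound wells and 100% = 1 µM Z-Phe-Ala-diazomethylketone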
PRMT1 inh: PRMT1 (human) inhibition, primary screen. AID 652257. inhibition, % at 2.79 µM. hit rate 1.3% among 370,000. recombinant PRMT1, activity-based probe fluorescence polarization;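 active = inhibition above about 21% made by adding two undisclosed values, limit read from the data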
Target sequence (Q99873 whole entry, looked up): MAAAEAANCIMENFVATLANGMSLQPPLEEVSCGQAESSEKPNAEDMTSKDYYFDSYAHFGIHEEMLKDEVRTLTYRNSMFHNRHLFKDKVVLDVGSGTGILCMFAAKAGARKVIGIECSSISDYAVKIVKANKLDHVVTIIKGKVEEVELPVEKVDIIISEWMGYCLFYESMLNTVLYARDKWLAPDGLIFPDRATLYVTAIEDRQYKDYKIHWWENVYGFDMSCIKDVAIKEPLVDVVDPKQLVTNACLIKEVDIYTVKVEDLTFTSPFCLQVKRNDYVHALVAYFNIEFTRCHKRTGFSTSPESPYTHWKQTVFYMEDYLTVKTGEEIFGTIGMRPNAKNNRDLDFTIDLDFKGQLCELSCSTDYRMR
TDP2 inh conf: confirmation of human TDP2 inhibitors; hit rate 22% among 1,100; shares compounds with TDP2 absorb; inhibition, % at 12.8 µM; recombinant human TDP2, absorbance read-out; in the data active = inhibition above about 25%;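 also: 0% = vehicle with enzyme and 100% = no enzyme buffer only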
* hit, by the source's call; nt = no result given. Compounds with a hit are over-represented: about 2.5% of the library has one in this group of screens.

SMILES | TDP2 absorb | GSTO1 counter | PAD4 inh | Fh CTSL1 inh | PRMT1 inh | TDP2 inh conf
O=C(CSc1nc2ccccc2[nH]1)NN=Cc1ccccc1C(=O)O | -4 | nt | nt | nt | 8 | nt
COc1ccccc1C(=O)Nc1nc(C)cc(C)n1 | 25* | -1 | 4 | 5 | 0 | 1
COc1ccc(C2CC(=O)N3CN(Cc4ccco4)CSC3=C2C#N)cc1 (centres undefined) | 3 | 15 | -2 | 0 | 20 | nt
COC(=O)c1cccc(Cn2ccc3ccc(-c4ccc5ccn(Cc6cccc(C(=O)OC)c6)c5c4)cc32)c1 | -1 | nt | nt | nt | -5 | nt
Cc1[nH]n(-c2ccccc2)c(=O)c1/C=N/N1C(=O)c2cccc3cccc(c23)C1=O | 31* | 5 | -14 | -1 | 2 | 7
Cc1ccc(S(=O)(=O)N2CCCC2C(=O)N2CCc3ccccc3C2)cc1C (centres undefined) | 9 | nt | nt | nt | 5 | nt
Cc1ccc2nc(-c3ccc4c(c3)NC(=O)CO4)cn2c1 | 25* | 2 | 0 | 0 | 0 | 3
Cc1nn(-c2ccccc2)c2sc(C(=O)N3CCN(Cc4ccc(F)cc4)CC3)cc12 | 2 | nt | nt | nt | 4 | nt
Cc1n[nH]c(=O)c2c(NC(=O)CSc3ccc(F)cc3)oc(C)c12 | 5 | -8 | -5 | 2 | 5 | nt
O=C(Nc1ccc(F)cc1)OC1CC2CC1[C@H]1CCCCN1[C@H]2Cc1ccccc1 (some centres undefined) | 6 | nt | nt | nt | 4 | nt
O=C(COC(=O)c1ccc([N+](=O)[O-])s1)Nc1ccc(F)cc1 | 47* | nt | -1 | nt | 0 | 31*
COc1ccc(CC(=O)N/N=C(/C)CC(=O)N(C)c2ccccc2)cc1 | 25* | -4 | 2 | 3 | 2 | 5
O=C(OCC#CCSc1nnc(-c2cc3ccccc3cc2O)o1)c1ccc(F)cc1 | -7 | nt | nt | nt | -4 | nt
O=C(CSc1nc2c(sc3ccccc32)c(=O)n1CCO)NCc1ccco1 | 13 | -4 | 0 | 2 | 10 | nt
Nc1ccc(NC(=S)Nc2ccccc2)cc1 | 32* | nt | nt | nt | 1 | 1
O=C1C=C(O)c2[nH]c(=O)ccc2C1=O | 41* | nt | nt | nt | 6 | 42*
O=C(OCc1cn(Cc2ccccc2F)nn1)N1CCCC1 | 0 | nt | nt | nt | 0 | nt
Cc1ccc(C(=O)Nc2c(-c3ccc(Cl)cc3)[nH][nH]c2=O)cc1 | 61* | nt | nt | nt | 2 | 27*
O=C1c2ccccc2C(=O)N1N(c1ccccc1)c1ccccc1 | 4 | nt | nt | nt | 2 | nt
Cc1cccc(-c2cccc3c4c([nH]c23)[C@@H]2C[C@H](N(C)C(=O)c3ccco3)[C@H]([C@H](C)O)CN2CC4)c1 | 1 | nt | nt | nt | 3 | nt
COc1ccc(NC(=O)N2CCN(C(=O)Nc3ccc(OC)cc3)CC2)cc1 | 7 | 5 | -3 | -6 | 1 | nt
O=C(O)c1cccc(-n2cccc2/C=C2/NC(=O)N(c3cccc(Cl)c3)C2=O)c1 | 1 | 3 | -12 | 1 | 2 | nt
Cc1ccccc1OCCC(=O)OCC(=O)c1c(N)n(CC(C)C)c(=O)n(C)c1=O | 29* | 0 | -3 | -7 | -4 | 6
CCN(CC)C(=O)CC[C@H]1CC[C@]2(CCCN(C(=O)c3ccco3)C2)O1 | 3 | nt | nt | nt | 5 | nt
Cc1ccc2[nH]c(=O)c(CN(Cc3ccc4c(c3)OCO4)Cc3nnnn3Cc3ccco3)cc2c1 | -11 | -1 | -1 | 2 | 2 | nt
SMILES | TDP2 absorb | GSTO1 counter | PAD4 inh | Fh CTSL1 inh | PRMT1 inh | TDP2 inh conf
CCN(C[C@H]1[C@@H](c2ccc(C3=CCCC3)cc2)[C@H](CO)N1c1nc(C)c(C)s1)S(=O)(=O)c1ccccc1[N+](=O)[O-] | 0 | nt | nt | nt | -4 | nt
NC(=S)N=Nc1c(O)cc(O)c2[nH]c(=O)ccc12 | 52* | nt | nt | nt | 70* | 44*
CCCCCN1CCCCC(NC(=O)c2ccc3ccccc3c2)C1=O (centres undefined) | 5 | nt | nt | nt | -4 | nt
O=C(Nc1c(-c2ccccc2)[nH][nH]c1=O)c1ccc2c(c1)OCO2 | 48* | nt | nt | nt | 5 | 23
O=C(Nc1cccc([N+](=O)[O-])c1)c1ccncc1 | 9 | -1 | -8 | -1 | 0 | nt
Cc1ccc(CN2CCCCC(NC(=O)c3ccc(COc4ccccc4)cc3)C2=O)cc1 (centres undefined) | -1 | nt | nt | nt | -1 | nt
COc1cc(NC(=O)c2ccccc2)c(C)cc1NC(=O)CSc1nnc(-c2cnccn2)n1-c1ccc(C)cc1 | 2 | nt | nt | nt | -2 | nt
COc1ccc(CC(=O)OC(C)C(=O)NCc2ccc3c(c2)OCO3)cc1OC (centres undefined) | 44* | -6 | -6 | -4 | 0 | 3
COc1ccc(F)cc1S(=O)(=O)NCc1cc(=O)n(C)c(=O)n1C | 25* | 5 | -3 | -1 | -1 | 4
CCNc1nc(NCC)n2c(SCC(=O)Nc3cc(Cl)ccc3OC)nnc2n1 | 25* | 18 | 2 | -2 | 5 | -7
COc1cc(/C=C2\N=C3CCCCCN3C2=O)ccc1O | -6 | 1 | -7 | 10 | -8 | nt
COc1ccc(/C=C2/CN(Cc3ccc(OC)cc3OC)C3=NC(c4ccc5ccccc5c4)CC(=O)N32)cc1 (centres undefined) | 2 | nt | nt | nt | 4 | nt
CC(=O)N1CCc2c1cccc2S(=O)(=O)NC(CC(C)C)C(=O)Nc1ccc(Cl)c(Cl)c1 (centres undefined) | 1 | nt | nt | nt | 0 | nt
CS(=O)(=O)N[C@@H]1C[C@@H]2O[C@@H](CO)CC[C@@H]2O[C@@H]1CCc1ccc(-c2ccccc2F)cc1 | -1 | nt | nt | nt | -2 | nt
COC(=O)[C@H](CC(C)C)N(CCc1cn(Cc2ccc(C)cc2)nn1)S(=O)(=O)c1ccc(F)cc1Br | -1 | nt | nt | nt | 0 | nt
N#Cc1cccc(Cn2ccc3ccc(-c4ccc5ccn(Cc6ccccc6)c5c4)cc32)c1 | 0 | nt | nt | nt | 5 | nt
O=S(=O)(NC1CCSc2ccccc21)c1ccc(Cl)nc1 (centres undefined) | 28* | 1 | 2 | -2 | -2 | -1
Cn1c(=S)[nH]c2sc3c(c2c1=O)CCC(C(C)(C)C)C3 (centres undefined) | 27* | -2 | 2 | 1 | -2 | -3
CC(NC(=O)C(C)N1CCN(Cc2ccccc2)CC1)c1ccccc1 (centres undefined) | 25* | 2 | 6 | 3 | -2 | -3
COC(=O)c1ccc(OCC(O)CNCC(c2ccc(OC)cc2)N(C)C)c(OC)c1 (centres undefined) | 26* | 2 | 2 | -1 | 1 | 13
CC1CCN(CCCNC(=O)c2ccc(CS(=O)(=O)Cc3ccc(Cl)cc3)o2)CC1 | 27* | 4 | 1 | 5 | -7 | -8
CCOC(=O)c1c(C)[nH]c(C)c1S(=O)(=O)N1c2ccccc2CC1C (centres undefined) | 55* | -1 | 7 | 5 | 2 | 4
Cc1cccc(NC(=O)C(Cc2ccccc2)c2nn[nH]n2)c1C (centres undefined) | 28* | 4 | -2 | 0 | 0 | 2
CCCCN1CN2Cc3cc(OC)ccc3C2CS1(=O)=O (centres undefined) | 10 | nt | nt | nt | 0 | nt
Cc1ccc(NC(=O)Cc2nnc(SCC(=O)Nc3nncs3)n2C)c(C)c1 | 29* | -7 | -1 | 2 | 0 | 2
Nn1cnnc1N/N=C/c1cccc(Cl)c1Cl | 75* | nt | nt | nt | 4 | -3
Cc1sc2ncn(-n3c(C)ccc3C)c(=O)c2c1C | -7 | 13 | -1 | 2 | 2 | nt

Bioassay records from PubChem BioAssay.
